Most compounds without a hit are left out; they make up all but 1.1% or so of the library.
G6PDH counter: L. mesenteroides G6PDH inhibitors, counter-screen for G6PDH-coupled screening assays, biochemical, Leuconostoc mesenteroides enzyme. glucose-6-phosphate dehydrogenase [Leuconostoc mesenteroides]. Purified L. mesenteroides G6PDH, diaphorase/resazurin coupled fluorescence, 45 min. inhibition, % at 5 µM. hit rate 0.12% among 200,000. AID 1020, 2008; in the data active means inhibition above about 50%
Redox H2O2 prof: compounds producing H2O2 with reducing agent – biochemical, NIH compound library profiling, artefact control for MLSCN library redox annotation, primary screen. DTT-dependent redox cycling H2O2, phenol red/HRP absorbance; 100% = 100 µM peroxide control, 0% = buffer. activation, % at 10 µM. hit rate 0.03% among 200,000;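 active means activation of at least 50% relative to the plate's high and low controls in the primary single-dose screen; inactive means activation below 50%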;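 further: compound incubated with DTT at 0.8 mM final as the reducing agent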
PMI act: activators of human PMI, primary screen, biochemical, fluorescence intensity, near-Km mannose 6-phosphate. hit rate 0.005% among 190,000. Mannose-6-phosphate isomerase (Homo sapiens), P34949. AID 1214, 2008. purified human PMI, coupled resazurin fluorescence, 20 min; active compounds read high; 1 = vehicle control, 0 substrate-free wells. activation factor at 20 µM;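 active means activation factor of 2 or more at 20 µM, relative to plate controls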
Target sequence (P34949 whole entry, looked up): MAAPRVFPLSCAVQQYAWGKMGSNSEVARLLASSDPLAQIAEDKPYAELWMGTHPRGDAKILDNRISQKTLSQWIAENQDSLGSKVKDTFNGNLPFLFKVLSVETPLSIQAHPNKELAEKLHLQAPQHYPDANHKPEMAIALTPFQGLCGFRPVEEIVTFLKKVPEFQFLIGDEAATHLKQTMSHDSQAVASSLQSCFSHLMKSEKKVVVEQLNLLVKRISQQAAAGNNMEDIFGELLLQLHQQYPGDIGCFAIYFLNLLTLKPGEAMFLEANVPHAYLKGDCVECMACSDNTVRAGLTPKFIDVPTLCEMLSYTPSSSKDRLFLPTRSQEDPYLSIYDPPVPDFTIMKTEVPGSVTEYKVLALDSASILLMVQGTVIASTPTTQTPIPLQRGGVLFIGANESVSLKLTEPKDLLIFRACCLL
Diaphorase act: compounds boosting diaphorase resazurin reduction – biochemical, uHTS, resorufin fluorescence, counter-screen for diaphorase-coupled primary assays, primary screen; Diaphorase/resazurin coupled assay, 16 min; active compounds read high; 1 = vehicle wells, 0 = NADH-free wells; activation factor at 20 µM; hit rate 0.005% among 190,000;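 active means diaphorase activity raised at least twofold by the compound at 20 µM; inactive means activation factor below 2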
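Measured by – red resorufin fluorescence at 544/590 nm excitation/emission · Test system – Clostridium kluyveri diaphorase, purified enzyme · Incubation – reaction time 16 min, room temperature · Buffer or medium – 50 mM HEPES pH 7.4 with 4.542 mM MgCl2, 0.005% Tween 20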
PMI act satM6P: human PMI activators, high substrate, primary screen, biochemical, fluorescence intensity, near-saturating mannose 6-phosphate; hit rate 0.34% among 190,000; Mannose-6-phosphate isomerase (Homo sapiens), P34949; coupled PMI enzyme assay, resazurin fluorescence, 20 min; active compounds read high; 1 = untreated enzyme, 0 = substrate-free blank; activation factor at 20 µM;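 active means activation factor of 2 or more at 20 µM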
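Test system: human phosphomannose isomerase with PGI, G6PDH, diaphorase coupling enzymes / Doses: 20 µM compound, 1% DMSO / Times: enzyme reaction with compound 20 min at room temperature / Measured by: Diaphorase-driven resazurin-to-resorufin fluorescence, excitation 544, emission 590 nm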
Diaph inh CS: diaphorase inhibitors and chemical oxidizers, primary screen, counter-screen for diaphorase-coupled primary assays, biochemical, uHTS, resorufin fluorescence | diaphorase resazurin-to-resorufin fluorescence, NADH, 16 min; bacterial (C. kluyveri) enzyme, not human | inhibition, % at 20 µM | hit rate 0.69% among 190,000 | AID 1217, 2008;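 active means primary screen inhibition at 20 µM above a set limit, cut at about 50% in these data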
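Assay system – diaphorase enzyme from Clostridium kluyveri · Amount – diaphorase 0.14 U/mL (working solution) · Times – reaction incubation of 16 min at room temperature · Controls – No-NADH positive control and DMSO neutral control · Signal – resorufin fluorescence 544/590 nm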
Of the large screens only hits and unclear results are named; the others gave an inactive call.

CN(c1ccccc1)S(=O)(=O)c1cccc(NS(=O)(=O)c2ccc(/C=C/C(=O)O)cc2)c1	Diaph inh CS 59
CCC(Br)C(=O)Nc1ccc(OC)cc1 (configuration not stated)	none
CC(=O)N1C(C)(C)CC(=NOC(=O)c2ccc(C)cc2)CC1(C)C	none
CCOC(=O)COc1cc([N+](=O)[O-])cc2cccnc12	none (no result: PMI act, Diaphorase act, PMI act satM6P, Diaph inh CS)
CC(=O)Nc1ccc(NC(=O)C2CCN(C(=O)c3cccs3)CC2)cc1	none
O=C(O)Cc1sc(Nc2ccccc2)nc1-c1ccc(Cl)cc1	PMI act satM6P 2.5
CC(=O)c1c(N2CCN(Cc3ccccc3)CC2)nc(=S)n(-c2ccccc2)c1C	PMI act satM6P 2.1
CCCc1c(C)nc2ccccc2c1SCCC#N	PMI act satM6P 2.3
COc1ccc(-c2cc3nc(-c4ccccc4)cc(N4CCC(O)CC4)n3n2)cc1	Diaph inh CS 50
COCCNC(=S)Nc1ccc2nsnc2c1	Diaph inh CS 53
COc1ccc2oc(=O)c(-c3ccccc3C(=O)N3CCOCC3)cc2c1	none
COc1ccc(CNc2cc(NCCCO)c([N+](=O)[O-])c3nonc23)cc1	Diaph inh CS 61
COc1ccc(C(=O)c2ccccc2)cc1	none
CC(C)(C)N1C(=O)Cc2c1nc(N)c1c(N)nc(N3CCCCC3CO)c(C#N)c21 (configuration not stated)	Diaph inh CS 56
Cc1sc2nc(CN3CCOCC3)[nH]c(=S)c2c1C	Diaph inh CS 73
COc1ccc(CCNC(=O)c2ccc3c(SCC(=O)O)c4c(nc3c2)CCCC4)cc1OC	Diaph inh CS 68
COC(=O)c1ccc2c(c1O)C(=O)c1ccccc1C2=O	G6PDH counter 53
Cc1ccc(-n2c3nc(=O)[nH]c(=O)c-3cc3cc([N+](=O)[O-])ccc32)cc1	Diaph inh CS 74
Cc1ccc(C(=O)N/C(=C\c2cccs2)C(=O)NCCCn2ccnc2)cc1C	none
O=C1C2C3C=CC(C3)C2C(=O)N1CCC(=O)N1CCc2ccccc21 (configuration not stated)	none
O=C(O)/C=C/C(=O)Nc1ccc(S(=O)(=O)N2CCCC2)cc1	none
CCSc1ccccc1C(=O)N1CCN(c2ccc([N+](=O)[O-])cc2)CC1	none
CCC(=O)NC(Nc1c(C)n(C)n(-c2ccccc2)c1=O)C(Cl)(Cl)Cl (configuration not stated)	none
O=C(NC12CC3CC(CC(C3)C1)C2)c1cc([N+](=O)[O-])ccc1N1CCOCC1	none
CCOC(=O)C1(C)/C(=N/Nc2ccc(Cl)cc2)C(=O)C(=O)N1c1ccccc1 (configuration not stated)	PMI act satM6P 2.2
CCN(CC)c1ccc(/C=N/NS(=O)(=O)c2ccc(C)c([N+](=O)[O-])c2)cc1	none
S=c1nc(-c2ccccc2)[nH]n1-c1ccccc1	none
CC1Nc2nc(N(C)C)[nH]c(=O)c2NC1C (configuration not stated)	PMI act satM6P 2.7
CCOC(=O)c1c2ccc(OCC(=O)N/N=C/c3ccc(C)cc3)cc2n2ccccc12	Diaph inh CS 60.9
COc1ccc(C(=O)NC(=S)NNC(=O)c2cnccn2)cc1OC	Diaph inh CS 74
O=C(Cc1cccs1)N(CC1CCCO1)C1(C(=O)NC2CCCC2)CCCCC1 (configuration not stated)	none
Cc1ccc(-c2nnc3ccc(SCC(=O)N4CCc5ccccc54)nn23)cc1	none
O=C(CN1C(=O)C2C3C=CC(C3)C2C1=O)NCCN1CCCc2ccccc21 (configuration not stated)	PMI act satM6P 2.1
COc1ccc(-n2nc3c(N)n[nH]c3cc2=O)cc1	PMI act satM6P 2
Cc1ccc2[nH]c(=O)c3cc(C(=O)N(CCCOC(C)C)Cc4ccco4)sc3c2c1	none
CCn1c(SCC(=O)N2CCN(c3ccccc3)CC2)nnc1-c1ccncc1	PMI act satM6P 2.6
O=C(Nc1nccs1)c1ccc(Br)o1	none
CCOC(=O)c1cc(NC(=O)c2ccc(OC)cc2)c(=O)oc1-c1ccccc1	none
COc1cc(/C=N/NC(N)=O)ccc1OC(=O)c1cccs1	none
CC1(C)N([O-])C2=C(c3ccccc3C2=O)[N+](=O)C1(C)C	Diaph inh CS 67
COC(=O)Nc1cccn(Cc2c(Cl)cccc2Cl)c1=O	Diaph inh CS 51
Nc1c(C(=O)O)ccc2c1C(=O)c1ccccc1C2=O	none
CCCC(=O)NC(c1ccco1)c1cc([N+](=O)[O-])c2cccnc2c1O (configuration not stated)	G6PDH counter 56
O=C(/C=C/c1ccc(Br)o1)Nc1nccs1	PMI act satM6P 2
COc1ccc(-n2c(O)c(/C=N/NS(=O)(=O)c3cccc([N+](=O)[O-])c3)c3ccccc3c2=O)cc1OC	PMI act satM6P 2.1
COc1ccc(CCNC(=O)c2ccc3c(=O)n(Cc4ccco4)c(=S)[nH]c3c2)cc1OC	Diaph inh CS 51
Cc1ccc(-c2nnc3ccc(SCC(=O)N4CCCc5ccccc54)nn23)cc1	Diaph inh CS 50
COc1cc(C#N)ccc1OCC(=O)Nc1cccc(S(=O)(=O)N2CCCC2)c1	none
O=[N+]([O-])c1c(NCCCO)cc(N2CCN(Cc3ccc4c(c3)OCO4)CC2)c2nonc12	none
CCn1c(CNC(=O)Cc2ccc(OC)cc2)nnc1SCC(=O)c1ccccc1	PMI act satM6P 2.5
CC1CCCCN1CCn1c(=S)[nH]c2cc3c(cc2c1=O)OCO3 (configuration not stated)	none
Cc1sc2nc3ccc(N4CCCC4)nn3c(=O)c2c1C	PMI act satM6P 2.2
CCN(CC)C(=O)n1cnc(-c2ccccc2)c1-c1ccccc1	none
CNC(=S)Nc1ccc2nc(C)oc2c1	none
O=C(COC(=O)C1CC1)NC(=O)NCc1ccccc1	none
CCOC(=O)c1ccc(CC(=O)c2ccc(O)c(O)c2O)o1	Diaph inh CS 76
COc1ccc(CNC[C@@H](CCCCN(C)Cc2ccc(OC)cc2)N2C[C@H](c3ccccc3)N(CCc3ccc(Cl)c(Cl)c3)C(=O)C2=O)cc1	Diaphorase act 2.2

Compound activity: PubChem BioAssay, several laboratories
